# OX1R antag-1: OX1R (HCRTR1) antagonists, primary screen, fluorescence, CHO/OX1R cells, Fluo-8 calcium, orexin A | Fluo-8 calcium fluorescence | inhibition, % at 5 µM | 330,000 compounds, 0.43% hits | Orexin/Hypocretin receptor type 1 (Homo sapiens), O43613 | AID 434989, 2010;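 active means inhibition above its plate's threshold, mean inhibition of all tested compounds on the plate plus 3 SD, cut at about 37% in these data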
# Target sequence (O43613 whole entry, looked up): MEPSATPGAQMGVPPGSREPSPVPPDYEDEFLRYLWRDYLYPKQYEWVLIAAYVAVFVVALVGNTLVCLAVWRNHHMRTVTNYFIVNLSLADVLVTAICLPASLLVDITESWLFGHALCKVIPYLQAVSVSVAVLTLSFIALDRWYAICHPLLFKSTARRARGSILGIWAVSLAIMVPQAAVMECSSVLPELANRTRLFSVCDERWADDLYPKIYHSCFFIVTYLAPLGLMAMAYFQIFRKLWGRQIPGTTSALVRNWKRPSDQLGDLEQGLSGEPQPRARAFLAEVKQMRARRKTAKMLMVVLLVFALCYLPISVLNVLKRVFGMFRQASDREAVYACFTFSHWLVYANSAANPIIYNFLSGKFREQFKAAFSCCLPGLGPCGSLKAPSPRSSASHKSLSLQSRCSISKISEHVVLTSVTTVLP
# TAAR1 ag: human TAAR1 agonists, primary screen, Fluo-8 calcium fluorescence, CHO RD-HGA16 cells; vehicle wells 0%, saturating PEA agonist 100%; activation, % at 3 µM; 360,000 compounds, 0.99% hits; AID 624467, 2012;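 active means activation above the mean activation of all test compounds in the run plus 3 SD, cut at about 38% in these data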
#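 Repeats: no replicates (n 1) | Material: CHO-derived RD-HGA16 cells with stable Gα16 and human TAAR1 | Technique: Kinetic Fluo-8 calcium fluorescence | Schedule: 17-24 h seeding, 75 min 37 °C dye, 30 min RT | Evaluation: % activation from peak over basal fluorescence ratio, DMSO-to-PEA scaled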
# OX1R antag-2: antagonists of human orexin 1 receptor (OX1R) | OX1R-expressing cells, FRET antagonist read-out | inhibition, % at 6.6 µM | 330,000 compounds, 1.8% hits; in the data active means inhibition mostly above about 38%, no sharp cut-off; inactive means mostly below about 40%
# CHO parental Ca: ATP-evoked calcium signal inhibitors, parental CHO, primary screen, counter-screen for OX1R antagonist project, cell-based, fluorescence, Fluo-8 calcium dye; parental CHO-K1, ATP-induced calcium, Fluo-8 fluorescence; inhibition, % at 5.6 µM; 330,000 compounds, 0.63% hits;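 active means inhibition above that plate's mean sample inhibition plus 3 SD, cut at about 26% in these data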
#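 Material – parental CHO cells · Reagent – ATP stimulus · Compound – single nominal dose of 5.6 µM per compound · Detection – Fluo-8 fluorescence · Read-out basis – percent inhibition of calcium signal · Controls – ATP-challenged DMSO wells low, unchallenged DMSO wells high · Repeats – no replicates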
# TAAR1 antagonist: human TAAR1 antagonists, primary screen, Fluo-8 calcium fluorescence, CHO RD-HGA16 cells; Trace amine-associated receptor 1 (Homo sapiens), Q96RJ0; antagonist; inhibition, % at 3 µM; 360,000 compounds, 1.5% hits; AID 624466, 2012;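 active means inhibition above a per-plate cutoff, the mean inhibition of test compounds on that plate plus 3 SD, cut at about 49% in these data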
#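 System: RD-HGA16 CHO cells with stable hTAAR1 and Gα16 | Probe or stimulus: EC80 β-phenethylamine stimulus | Dosing: 3 µM, single point | Times: Dye loading 75 min at 37 °C, then 30 min room temperature | Measured by: Fluo-8 calcium-sensitive fluorescence | Read-out basis: % inhibition of agonist calcium response | Replicates: n of 1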
# GPR7 antag: GPR7 receptor antagonists, primary screen, cell-based, fluorescence, single concentration; Neuropeptides B/W receptor type 1 (Homo sapiens), P48145; 290,000 compounds, 1.1% hits; inhibition, % at 4.4 µM; GPR7-expressing cells, fluorescence antagonist assay; in the data active means inhibition above about 16%, passing the limit was not always enough;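 further: cells stimulated with the agonist NPW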
# Target sequence (P48145 whole entry, looked up): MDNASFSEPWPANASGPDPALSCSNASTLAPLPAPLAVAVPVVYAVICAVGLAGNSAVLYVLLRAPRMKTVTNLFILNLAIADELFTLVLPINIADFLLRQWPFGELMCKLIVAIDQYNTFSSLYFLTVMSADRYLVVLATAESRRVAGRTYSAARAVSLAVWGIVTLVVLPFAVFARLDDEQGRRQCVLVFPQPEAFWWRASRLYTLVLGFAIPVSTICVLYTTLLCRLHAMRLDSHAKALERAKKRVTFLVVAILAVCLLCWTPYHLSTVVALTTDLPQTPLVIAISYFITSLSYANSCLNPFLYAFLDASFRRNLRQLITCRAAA
# TAAR1 nonsel count: nonselective antagonists in TAAR1 counter-screen cells, counter-screen for hTAAR1 antagonist project, cell-based, fluorescence, calcium; shares compounds with TAAR1 antagonist; counterscreen cell line, antagonist mode; inhibition, % at 3 µM; 2,400 compounds, 77% hits; in the data active means inhibition above about 22%;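 further: CHO-Ga16 host cells stimulated with ATP at an EC80 level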
# TAAR1 ant conf: human TAAR1 antagonists, retest of hits, confirmation, cell-based, fluorescence. TAAR1-expressing cells, fluorescence antagonist read-out. 2,400 compounds, 40% hits. inhibition, % at 3 µM. shares compounds with TAAR1 antagonist; in the data active means inhibition above about 49%;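 further: CHO-Ga16 host cells challenged with agonist PEA near its EC80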
# Ga16 ag counter: calcium activation in Ga16-expressing cells, counter-screen for TAAR1 antagonist project, cell-based, fluorescence | shares compounds with TAAR1 antagonist | agonist counterscreen | activation, % at 3 µM | 2,400 compounds, 18% hits; in the data active means activation above about 12%
# TAAR1 ag count: TAAR1 activation by candidate antagonists – cell-based, fluorescence, counter-screen for TAAR1 antagonist project; 2,400 compounds, 2% hits; hTAAR1 cell line, agonist mode; activation, % at 3 µM; shares compounds with TAAR1 antagonist; in the data active means activation above about 37%;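 further: CHO cells stably expressing TAAR1 with calcium dye readout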
# Numbers stand for hits; i = inactive; nt = no result given. An excerpt weighted towards active compounds, which were near 4.5% of everything screened.
SMILES,OX1R antag-1,TAAR1 ag,OX1R antag-2,CHO parental Ca,TAAR1 antagonist,GPR7 antag,TAAR1 nonsel count,TAAR1 ant conf,Ga16 ag counter,TAAR1 ag count
Cc1nnc(NC(=O)CN2C(=O)NC3(CCCC3)C2=O)s1,i,i,i,i,i,nt,nt,nt,nt,nt
Cc1nc(-c2cccc(NC(=O)COc3ccc(Cl)cc3)c2)cs1,nt,i,nt,nt,55,i,30,i,i,i
C=CCCC(=O)N1C[C@H]2CCN(C)[C@H]2C[C@H]1c1ccc(Br)cc1,nt,i,nt,nt,i,nt,nt,nt,nt,nt
COc1ccccc1NC(=O)Nc1nc(CC(=O)NCc2c(F)cccc2F)cs1,i,i,i,i,58,nt,29,i,i,i
Cc1c(Cl)c([N+](=O)[O-])nn1Cc1ccc(C(=O)N/N=C\c2cccc(Br)c2)o1,i,i,i,i,64.6,i,35.4,i,i,i
COc1cccc(-c2nc(NC3CCCC3)c3ccccc3n2)c1O,i,i,i,i,61.4,i,21.5,52.6,i,i
COc1ccccc1C(C(=O)c1ccccc1)c1ccc2ccccc2c1 (stereo not drawn),nt,i,nt,nt,i,nt,nt,nt,nt,nt
CCN=c1sc(C(=O)NCCc2ccccc2)cc(=O)n1CC,i,i,i,i,55,i,31,53,i,i
O=C(c1cc(-c2ccncc2)nc2ccccc12)N1CCN(c2ccccc2O)CC1,i,i,i,i,60,i,29,i,i,i
CC(=O)CCN1CCSCCS1(=O)=O,nt,i,nt,nt,i,nt,nt,nt,nt,nt
O=C(CSc1ccccc1C(=O)NCc1ccccc1)NC1CCCCCCC1,i,i,i,i,54,i,i,i,i,i
O=C(CCC(=O)c1ccc(Br)cc1)Nc1cccc(C(F)(F)F)c1,i,i,i,i,i,i,nt,nt,nt,nt
COC(=O)c1nccnc1N,nt,i,nt,nt,103,nt,i,i,i,i
CC1Nc2ncnc(N3CCN(c4ccccc4)CC3)c2N(Cc2ccc(Cl)cc2)C1=O (stereo not drawn),i,i,i,i,52.6,nt,22.4,i,i,i
CC(C)OC(=O)c1ccc(NC(=O)c2cncc(Br)c2)cc1,i,i,i,i,65,i,27,i,16,i
COc1ccccc1NC(=S)NCc1ccc2c(c1)OCO2,i,i,i,i,i,i,nt,nt,nt,nt
COc1ccc(/C=N/Nc2nc(-c3ccc(C)cc3)c(NC(C)=O)s2)cc1OC,i,i,i,i,i,i,nt,nt,nt,nt
CC(C)N(C)c1ncnc2c1ncn2[C@H]1CN(Cc2cccs2)C[C@@H](CO)O1,nt,i,nt,nt,i,nt,nt,nt,nt,nt
CC(=O)c1ccc(-c2cccc(-c3nc4ccccn4c3NC3CCCCC3)c2)cc1,i,i,i,i,58.7,nt,23.3,i,i,i
Cc1csc2nc(CSc3nc4ccccc4o3)c(Br)n12,i,i,i,i,61,i,i,i,i,i
COc1ccc(-c2csc(N(CCCN(C)C)C(=O)c3ccc(OC)c(OC)c3)n2)cc1,nt,i,nt,nt,i,nt,nt,nt,nt,nt
COC(=O)[C@]12C[C@H](CC(=O)NCC34CC5CC(CC(C5)C3)C4)C(=O)N(Cc3ccccc3)C1=C[C@H](C1CCCC1)O[C@@H]2C,nt,i,nt,nt,i,nt,nt,nt,nt,nt
Cc1nnc(NC(=O)CC(C)c2ccccc2)s1 (stereo not drawn),i,i,i,i,i,i,nt,nt,nt,nt
Cc1cccc(N(C)S(=O)(=O)c2c[nH]c3ccc([N+](=O)[O-])cc23)c1,i,i,i,i,56.6,i,31.7,i,i,i
O=C(C1CCCCC1)N1C[C@@H](n2cc(-c3ccc(F)cc3)nn2)[C@H](O)C[C@@H]1c1ccccc1,nt,i,nt,nt,i,nt,nt,nt,nt,nt
SMILES,OX1R antag-1,TAAR1 ag,OX1R antag-2,CHO parental Ca,TAAR1 antagonist,GPR7 antag,TAAR1 nonsel count,TAAR1 ant conf,Ga16 ag counter,TAAR1 ag count
CC1CCCCC1NC(=O)c1ccc(-n2cncn2)cc1 (stereo not drawn),i,i,i,i,93,nt,i,i,i,i
COc1ccc(NC(=O)c2cccc(S(=O)(=O)NCc3ccco3)c2)c(OC)c1,i,i,i,i,i,nt,nt,nt,nt,nt
COc1ccc([C@H]2CC(=O)C=C(c3cccc(Br)c3)C2)cc1OC,i,i,i,i,64,nt,i,i,i,i
Cc1c([N+](=O)[O-])cc(C(=O)Nc2ccc(Cc3ccncc3)cc2)cc1[N+](=O)[O-],i,i,i,i,88.3,i,31.3,90.6,i,i
Cn1c(=O)n(C)c2cc([N+](=O)[O-])c(N3CCN(S(=O)(=O)c4ccccc4)CC3)cc21,i,i,i,i,61.9,i,26.3,54.0,14.7,i
Cc1c(Nc2nc3ccccc3nc2NS(=O)(=O)c2cccc(Cl)c2)c(=O)n(-c2ccccc2)n1C,i,i,i,i,i,i,nt,nt,nt,nt
Cc1nc2cc[nH]n2c(=O)c1CCc1ccccc1,nt,i,nt,nt,i,nt,nt,nt,nt,nt
CC1=C(C(=O)N(C)C)CC(CC(=O)NCCc2ccccn2)C(=O)N1Cc1ccc(C(C)(C)C)cc1 (stereo not drawn),nt,i,nt,nt,i,nt,nt,nt,nt,nt
CC(=O)c1ccc(N2C(=NC(=O)CCC3CCCC3)SC3CS(=O)(=O)CC32)cc1 (stereo not drawn),i,i,i,i,i,i,nt,nt,nt,nt
COc1cc(/C=C2\SC(=Nc3ccccc3)N(CCc3c[nH]c4ccccc34)C2=O)ccc1OC(C)C(=O)O (stereo not drawn),i,i,i,i,i,i,nt,nt,nt,nt

# Screening results from PubChem.
